{
  "source": "ChEMBL document CHEMBL4350961",
  "about": "“Discovery of Pyrrolo[3,2- d]pyrimidin-4-one Derivatives as a New Class of Potent and Cell-Active Inhibitors of P300/CBP-Associated Factor Bromodomain” (J Med Chem, 2019)",
  "key": {"[1]": {"target": "PAS domain-containing serine/threonine-protein kinase (Homo sapiens) (UniProt Q96RG2)", "test": "Inhibition of recombinant human PASK (995 to end residues) at 10 uM using KKLNRTLSFAEPG as substrate measured after 40 mins in presence of [gamma33P]ATP by scintillation counting method"}, "Homo sapiens [2]": {"species_on_record": "Homo sapiens", "test": "Inhibition of recombinant human Plk4 S34T mutant (1 to 273 residues) at 10 uM using casein as substrate measured after 40 mins in presence of [gamma33P]ATP by scintillation counting method"}, "[3]": {"target": "Serine/threonine-protein kinase PAK 3 (Homo sapiens) (UniProt O75914)", "sequence (O75914 whole entry, looked up)": "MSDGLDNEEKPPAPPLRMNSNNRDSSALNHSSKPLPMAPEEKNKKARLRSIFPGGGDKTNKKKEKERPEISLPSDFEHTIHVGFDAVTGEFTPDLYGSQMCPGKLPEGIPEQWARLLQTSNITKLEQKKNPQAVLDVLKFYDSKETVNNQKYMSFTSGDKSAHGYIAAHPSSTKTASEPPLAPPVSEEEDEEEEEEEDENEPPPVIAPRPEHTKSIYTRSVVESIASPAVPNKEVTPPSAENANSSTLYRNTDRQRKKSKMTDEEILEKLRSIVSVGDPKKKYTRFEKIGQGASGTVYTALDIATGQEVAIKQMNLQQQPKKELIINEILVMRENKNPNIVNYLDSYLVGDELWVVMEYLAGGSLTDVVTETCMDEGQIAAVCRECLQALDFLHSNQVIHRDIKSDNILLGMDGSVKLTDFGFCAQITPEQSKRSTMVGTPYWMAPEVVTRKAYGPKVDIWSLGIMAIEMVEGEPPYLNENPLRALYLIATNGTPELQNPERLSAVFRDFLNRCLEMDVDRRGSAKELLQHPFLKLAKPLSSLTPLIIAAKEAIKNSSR", "test": "Inhibition of recombinant full-length human PAK3 at 10 uM using RRRLSFAEPG as substrate measured after 40 mins in presence of [gamma33P]ATP by scintillation counting method"}, "[4]": {"target": "Serine/threonine-protein kinase SIK3 (Homo sapiens) (UniProt Q9Y2K2)", "sequence (Q9Y2K2 whole entry, looked up, the tested form may be a part)": "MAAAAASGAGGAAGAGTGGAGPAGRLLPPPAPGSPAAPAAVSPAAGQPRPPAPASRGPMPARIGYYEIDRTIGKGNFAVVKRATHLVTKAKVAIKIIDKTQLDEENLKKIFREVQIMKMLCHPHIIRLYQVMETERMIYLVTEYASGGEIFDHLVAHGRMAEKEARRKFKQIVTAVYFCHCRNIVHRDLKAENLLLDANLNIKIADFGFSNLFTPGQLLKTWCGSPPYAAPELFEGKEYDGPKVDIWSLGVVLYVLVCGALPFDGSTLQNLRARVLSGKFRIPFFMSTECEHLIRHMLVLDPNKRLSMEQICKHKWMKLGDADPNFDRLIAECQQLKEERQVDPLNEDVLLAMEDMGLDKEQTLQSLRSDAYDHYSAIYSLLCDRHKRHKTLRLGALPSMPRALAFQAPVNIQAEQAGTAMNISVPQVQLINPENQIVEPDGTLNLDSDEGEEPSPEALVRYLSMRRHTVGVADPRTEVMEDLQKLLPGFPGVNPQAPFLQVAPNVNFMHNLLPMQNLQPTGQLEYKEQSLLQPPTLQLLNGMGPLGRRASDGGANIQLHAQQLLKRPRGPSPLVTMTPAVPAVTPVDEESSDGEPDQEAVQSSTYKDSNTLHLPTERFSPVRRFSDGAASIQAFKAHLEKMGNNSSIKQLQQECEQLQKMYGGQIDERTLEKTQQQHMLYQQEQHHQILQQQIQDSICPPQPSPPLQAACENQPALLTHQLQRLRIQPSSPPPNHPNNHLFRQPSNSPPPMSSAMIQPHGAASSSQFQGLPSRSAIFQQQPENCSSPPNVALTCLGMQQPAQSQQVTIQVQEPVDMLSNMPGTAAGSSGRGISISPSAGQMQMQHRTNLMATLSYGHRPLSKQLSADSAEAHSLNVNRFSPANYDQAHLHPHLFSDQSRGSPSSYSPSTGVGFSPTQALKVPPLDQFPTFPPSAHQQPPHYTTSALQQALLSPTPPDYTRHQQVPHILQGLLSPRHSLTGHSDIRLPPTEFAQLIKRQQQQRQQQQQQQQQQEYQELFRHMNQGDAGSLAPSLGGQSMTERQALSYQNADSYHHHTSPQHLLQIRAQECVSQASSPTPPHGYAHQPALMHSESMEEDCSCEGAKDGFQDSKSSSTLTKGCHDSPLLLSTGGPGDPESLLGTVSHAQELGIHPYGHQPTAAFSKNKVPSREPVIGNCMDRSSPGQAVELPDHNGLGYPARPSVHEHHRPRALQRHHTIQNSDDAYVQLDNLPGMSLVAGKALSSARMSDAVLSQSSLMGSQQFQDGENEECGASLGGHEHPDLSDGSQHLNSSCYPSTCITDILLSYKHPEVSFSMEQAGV", "test": "Inhibition of human SIK3 (1 to 307 residues) using KKKVSRSGLYRSPSMPENLNRPR as substrate measured after 40 mins in presence of [gamma33P]ATP by scintillation counting method", "procedure,_shortened": "(§1)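 Kinase panel of 422 kinases screened by Eurofins KinaseProfiler at a single test-compound concentration of 10 µM.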"}, "[5]": {"target": "Activin receptor type-1B (Homo sapiens) (UniProt P36896)", "test": "Inhibition of recombinant human ALK4 (150 to end residues) at 10 uM using casein as substrate measured after 40 mins in presence of [gamma33P]ATP by scintillation counting method"}, "[6]": {"target": "Cytoplasmic tyrosine-protein kinase BMX (Homo sapiens) (UniProt P51813)", "test": "Inhibition of full-length recombinant human BMX at 10 uM using poly(Glu, Tyr) 4:1 as substrate measured after 40 mins in presence of [gamma33P]ATP by scintillation counting method", "procedure,_shortened": "as §1"}, "[7]": {"target": "Cyclin-dependent kinase 5/CDK5 activator 1 (Homo sapiens) (UniProt Q00535+Q15078)", "test": "Inhibition of recombinant full-length human CDK5/p35 at 10 uM using histone H1 as substrate measured after 40 mins in presence of [gamma33P]ATP by scintillation counting method", "type": "protein-complex assay"}, "[8]": {"target": "Serine/threonine-protein kinase Nek7 (Homo sapiens) (UniProt Q8TDX7)", "sequence (Q8TDX7 whole entry, looked up)": "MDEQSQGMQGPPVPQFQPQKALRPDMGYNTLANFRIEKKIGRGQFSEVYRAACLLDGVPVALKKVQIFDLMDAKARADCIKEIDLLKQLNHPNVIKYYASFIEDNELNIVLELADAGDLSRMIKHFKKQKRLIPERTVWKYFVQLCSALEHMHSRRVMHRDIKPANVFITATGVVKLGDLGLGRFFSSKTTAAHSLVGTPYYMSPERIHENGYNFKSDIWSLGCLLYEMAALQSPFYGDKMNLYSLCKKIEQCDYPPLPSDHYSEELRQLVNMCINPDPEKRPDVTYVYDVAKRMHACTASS", "test": "Inhibition of recombinant human NEK7 (2 to end residues) at 10 uM using FLAKSFGSPNRAYKK as substrate measured after 40 mins in presence of [gamma33P]ATP by scintillation counting method"}, "[9]": {"target": "Transcription initiation factor TFIID subunit 1 (Homo sapiens) (UniProt P21675)", "sequence (P21675 whole entry)": "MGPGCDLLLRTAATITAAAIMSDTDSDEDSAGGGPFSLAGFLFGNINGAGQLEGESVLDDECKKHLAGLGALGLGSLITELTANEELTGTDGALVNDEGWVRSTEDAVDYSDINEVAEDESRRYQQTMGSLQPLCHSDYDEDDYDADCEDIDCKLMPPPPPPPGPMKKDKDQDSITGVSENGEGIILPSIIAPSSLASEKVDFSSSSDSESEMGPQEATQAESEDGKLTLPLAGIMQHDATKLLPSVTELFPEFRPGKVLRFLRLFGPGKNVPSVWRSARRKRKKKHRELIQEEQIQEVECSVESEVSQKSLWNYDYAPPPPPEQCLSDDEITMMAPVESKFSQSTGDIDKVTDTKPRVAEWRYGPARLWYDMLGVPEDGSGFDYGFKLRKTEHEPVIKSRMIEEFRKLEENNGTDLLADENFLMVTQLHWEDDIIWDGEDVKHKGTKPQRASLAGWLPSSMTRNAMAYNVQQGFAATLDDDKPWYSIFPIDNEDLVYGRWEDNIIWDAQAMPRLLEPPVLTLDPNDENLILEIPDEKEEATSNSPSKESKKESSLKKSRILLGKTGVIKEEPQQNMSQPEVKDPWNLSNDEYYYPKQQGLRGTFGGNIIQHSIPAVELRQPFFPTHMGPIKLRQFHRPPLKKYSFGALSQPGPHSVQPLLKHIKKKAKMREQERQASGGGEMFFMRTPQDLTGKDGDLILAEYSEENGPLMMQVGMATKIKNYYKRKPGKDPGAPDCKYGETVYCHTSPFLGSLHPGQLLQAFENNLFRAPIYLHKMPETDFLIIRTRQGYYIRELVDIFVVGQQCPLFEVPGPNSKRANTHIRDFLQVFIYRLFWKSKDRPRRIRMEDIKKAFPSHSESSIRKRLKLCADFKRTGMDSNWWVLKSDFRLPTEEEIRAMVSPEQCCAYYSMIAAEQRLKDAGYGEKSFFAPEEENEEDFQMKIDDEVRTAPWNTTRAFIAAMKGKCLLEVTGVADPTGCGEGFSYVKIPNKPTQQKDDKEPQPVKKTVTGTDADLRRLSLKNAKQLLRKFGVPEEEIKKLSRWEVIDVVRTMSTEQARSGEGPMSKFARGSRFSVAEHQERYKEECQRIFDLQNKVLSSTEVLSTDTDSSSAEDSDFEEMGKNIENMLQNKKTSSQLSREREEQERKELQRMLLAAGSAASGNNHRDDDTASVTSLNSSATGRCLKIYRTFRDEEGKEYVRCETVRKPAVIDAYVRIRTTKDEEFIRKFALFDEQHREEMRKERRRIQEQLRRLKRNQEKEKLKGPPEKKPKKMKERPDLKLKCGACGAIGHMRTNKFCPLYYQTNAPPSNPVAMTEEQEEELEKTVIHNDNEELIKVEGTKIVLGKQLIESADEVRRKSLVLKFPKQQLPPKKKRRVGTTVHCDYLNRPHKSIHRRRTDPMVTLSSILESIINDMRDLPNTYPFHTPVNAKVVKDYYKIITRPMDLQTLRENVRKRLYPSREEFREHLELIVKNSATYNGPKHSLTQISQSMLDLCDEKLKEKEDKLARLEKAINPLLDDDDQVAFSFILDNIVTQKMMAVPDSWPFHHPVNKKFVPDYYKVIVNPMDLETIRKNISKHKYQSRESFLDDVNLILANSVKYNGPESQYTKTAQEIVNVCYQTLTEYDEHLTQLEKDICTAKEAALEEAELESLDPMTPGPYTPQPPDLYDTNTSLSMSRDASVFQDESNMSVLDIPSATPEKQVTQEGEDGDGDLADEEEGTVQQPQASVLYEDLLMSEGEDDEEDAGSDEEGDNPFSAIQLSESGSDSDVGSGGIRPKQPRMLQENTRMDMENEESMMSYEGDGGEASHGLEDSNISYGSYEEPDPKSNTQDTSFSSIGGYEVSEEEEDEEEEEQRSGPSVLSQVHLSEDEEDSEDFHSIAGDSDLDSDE", "test": "Binding affinity to human N-terminal His-tagged TAF1 bromodomain1 assessed as change in melting temperature at 10 uM by SYPRO orange dye-based fluorescence assay", "procedure,_shortened": "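Thermal shift with His-tagged human bromodomain at 2 μM final in 10 mM HEPES pH 7.5, 500 mM NaCl. Compound at 10 μM final with 0.1% DMSO; SYPRO Orange at 1:1000. Equilibrated 3 min at 25 °C, then heated from 25 to 95 °C at 1 °C/min. Melting temperature shift taken from fluorescence; at least duplicate.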"}, "[10]": {"target": "Casein kinase I isoform delta (Homo sapiens) (UniProt P48730)", "test": "Inhibition of recombinant human CK1delta (1 to 294 residues) at 10 uM using KRRRALS(p)VASLPGL as substrate measured after 40 mins in presence of [gamma33P]ATP by scintillation counting method"}, "[11]": {"target": "Serine/threonine-protein kinase PLK2 (Homo sapiens) (UniProt Q9NYY3)", "sequence (Q9NYY3 whole entry, looked up, the tested form may be a part)": "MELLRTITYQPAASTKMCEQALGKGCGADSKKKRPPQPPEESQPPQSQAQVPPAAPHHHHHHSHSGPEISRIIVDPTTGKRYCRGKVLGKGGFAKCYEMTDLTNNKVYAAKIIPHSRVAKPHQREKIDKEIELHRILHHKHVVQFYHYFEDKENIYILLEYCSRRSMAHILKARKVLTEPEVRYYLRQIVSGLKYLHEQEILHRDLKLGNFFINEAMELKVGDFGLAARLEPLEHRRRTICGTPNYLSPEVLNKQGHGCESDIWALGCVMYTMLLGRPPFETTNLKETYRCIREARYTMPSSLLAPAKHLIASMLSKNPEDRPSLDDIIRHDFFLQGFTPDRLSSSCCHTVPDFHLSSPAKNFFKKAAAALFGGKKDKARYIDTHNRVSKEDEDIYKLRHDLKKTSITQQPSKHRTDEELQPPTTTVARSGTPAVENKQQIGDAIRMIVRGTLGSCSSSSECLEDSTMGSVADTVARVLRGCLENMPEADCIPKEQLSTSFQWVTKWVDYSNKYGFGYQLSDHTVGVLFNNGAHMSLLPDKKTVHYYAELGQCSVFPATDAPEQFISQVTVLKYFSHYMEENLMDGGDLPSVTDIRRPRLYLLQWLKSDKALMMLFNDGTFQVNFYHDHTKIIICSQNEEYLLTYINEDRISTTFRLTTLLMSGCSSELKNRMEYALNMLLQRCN", "test": "Inhibition of human Snk (65 to 409 residues) using casein as substrate measured after 40 mins in presence of [gamma33P]ATP by scintillation counting method", "procedure,_shortened": "as §1"}, "Homo sapiens [12]": {"species_on_record": "Homo sapiens", "test": "Inhibition of human activated Tec F514V mutant (174 to end residues) using EFPIYDFLPAKKK as substrate measured after 40 mins in presence of [gamma33P]ATP by scintillation counting method"}, "[13]": {"target": "Bromodomain testis-specific protein (Homo sapiens) (UniProt Q58F21)", "test": "Binding affinity to human partial length BRDT bromodomain 1 (N21 to E137 residues) expressed in bacterial expression system at 1 uM by BROMOscan assay", "procedure,_shortened": "(§2)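 BROMOscan bromodomain cross-screen run by an outside service, compound at 1 µM against 32 recombinant bromodomains. Binding given as percent of control.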"}, "[14]": {"target": "Ephrin type-B receptor 3 (Homo sapiens) (UniProt P54753)", "test": "Inhibition of recombinant human EphB3 (599 to 920 residues) at 10 uM using poly (Glu, Tyr) 4:1 as substrate measured after 40 mins in presence of [gamma33P]ATP by scintillation counting method"}, "[15]": {"target": "Cyclin-dependent kinase 1/cyclin B1 (Homo sapiens) (UniProt P06493+P14635)", "test": "Inhibition of recombinant full-length human CDK1/cyclinB at 10 uM using histone H1 as substrate measured after 40 mins in presence of [gamma33P]ATP by scintillation counting method", "type": "protein-complex assay"}, "[16]": {"target": "Serine/threonine-protein kinase pim-2 (Homo sapiens) (UniProt Q9P1W9)", "sequence (Q9P1W9 whole entry, looked up)": "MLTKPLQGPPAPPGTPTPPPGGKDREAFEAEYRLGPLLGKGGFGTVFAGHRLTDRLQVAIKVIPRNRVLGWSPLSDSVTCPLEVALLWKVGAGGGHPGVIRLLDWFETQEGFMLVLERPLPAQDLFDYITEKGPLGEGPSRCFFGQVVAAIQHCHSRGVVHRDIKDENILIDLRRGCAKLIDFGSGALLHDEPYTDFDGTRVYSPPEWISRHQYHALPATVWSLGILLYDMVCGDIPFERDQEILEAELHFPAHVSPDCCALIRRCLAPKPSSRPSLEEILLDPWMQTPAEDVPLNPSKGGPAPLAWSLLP", "test": "Inhibition of recombinant human Pim2 (2 to end residues) at 10 uM using RSRHSSYPAGT as substrate measured after 40 mins in presence of [gamma33P]ATP by scintillation counting method"}, "[17]": {"target": "ATPase family AAA domain-containing protein 2 (Homo sapiens) (UniProt Q6PL18)", "test": "Binding affinity to human partial length ATAD2A (Q981 to R1108 residues) expressed in bacterial expression system at 1 uM by BROMOscan assay", "procedure,_shortened": "as §2"}, "Mus musculus": {"species_on_record": "Mus musculus", "test": "Inhibition of recombinant full-length mouse PI3K p110alpha/p85alpha at 10 uM using phosphatidylinositol-4, 5-bisphosphate as substrate measured after 40 mins by HTRF assay"}},
  "note": "Calls of active or inactive are those of the source. The rule behind the calls is not given here.",
  "data": [
    {"compound": "CN1C[C@H](Nc2nc3cc[nH]c3c(=O)n2C)C[C@H](c2ccc3c(c2)OCCO3)C1", "values": [
      {"measurement": "inhibition", "setting": "[1]", "value": "inactive"},
      {"measurement": "inhibition", "setting": "Homo sapiens [2]", "value": "inactive"},
      {"measurement": "inhibition", "setting": "[3]", "value": "inactive"},
      {"measurement": "inhibition", "setting": "[4]", "value": "inactive"},
      {"measurement": "inhibition", "setting": "[5]", "value": "inactive"},
      {"measurement": "inhibition", "setting": "[6]", "value": "inactive"},
      {"measurement": "inhibition", "setting": "[7]", "value": "inactive"},
      {"measurement": "inhibition", "setting": "[8]", "value": "inactive"},
      {"measurement": "ΔTm", "setting": "[9]", "value": 0.2, "unit": "°C"},
      {"measurement": "inhibition", "setting": "[10]", "value": "inactive"},
      {"measurement": "inhibition", "setting": "[11]", "value": "inactive"},
      {"measurement": "inhibition", "setting": "Homo sapiens [12]", "value": "inactive"},
      {"measurement": "Activity", "setting": "[13]", "value": "inactive"},
      {"measurement": "inhibition", "setting": "[14]", "value": "inactive"},
      {"measurement": "inhibition", "setting": "[15]", "value": "inactive"},
      {"measurement": "inhibition", "setting": "[16]", "value": "inactive"},
      {"measurement": "Activity", "setting": "[17]", "value": "inactive"},
      {"measurement": "inhibition", "setting": "Mus musculus", "value": "inactive"}
    ]}
  ]
}
